The target of data set [1] is T1, Proprotein convertase subtilisin/kexin type 9 (Homo sapiens, UniProt Q8NBP7). The data set is described as follows: Binding affinity to human PCSK9 by surface plasmon resonance. The method in brief:
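Recombinant human His-tagged PCSK9 (Gln31–Gln692, HEK293-expressed) at 14 µg/mL amine-coupled onto Ni-NTA chip, ~1000–4000 RU. Buffer 25 mM Tris-HCl, 5 mM CaCl2, 100 mM NaCl, 0.01% P20, pH 7.5, 5% DMSO in running buffer. 25°C. Double-referenced sensorgrams; KD from steady-state equilibrium responses fit to a 4-parameter model, or kinetics fit 1:1.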
Background: In SPR one partner is held on a chip, and binding of the other changes the refractive index at the surface.

A short description of data set [2]: Reversal of LDL uptake in human HepG2 cells for 2 hrs preincubation with PCSK9 followed by LDL addition and measured after 4 hrs by fluorimetry method relative to control. It counts as functional, cell-based. Summed up:
(§1)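 HepG2 cells seeded 40000/well, serum-starved 24 h in DMEM with 5% LPDS. Human His-PCSK9 (20–50 nM) preincubated 30–60 min at room temperature ± compounds (10 µM to 0.0001 µM, 0.1% DMSO). Cells then exposed 2 h at 37°C. LDL-BODIPY added to 10 µg/mL final for 4 h. Fluorescence read at ex 480/em 520 nm. Expressed as % maximal LDL-BODIPY incorporation; EC50 by non-linear fit.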

Data set [3] can be described thus: Effect on mast cell degranulation in human LAD2 cells assessed as CCL3 release measured after 2 hrs by Luminex bead based assay. In kind it is functional. The following applies: for EC50: Homo sapiens, LAD2, 2 h; for Emax: time 2 hrs. The method in brief: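 LAD2 human mast cells in StemPro 34 medium, 0.2×10^6 cells/well. Supernatant CCL3 quantified by Luminex magnetic bead kit.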

The test system of data set [4] is HepG2. The data set is described as follows: Cytotoxicity against human HepG2 cells assessed as reduction in cell viability at 0.4 to 10 uM for 48 hrs by SRB assay. In kind it is toxicity, cell-based. To be noted: hepg2, 48 h, dose 0.4-10 µM. Summed up: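 HepG2 cells seeded 2000/well 24 h before treatment. Compounds at 0.4, 1.1, 3.3 and 10 µM in DMEM, 48 h at 37°C. SRB staining 30 min at 37°C, dye dissolved in 10 mM Tris base, absorbance at 560 nm. Triplicate wells averaged and normalized to untreated cells.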
For orientation: Sulforhodamine B stains cellular protein and so reports cell mass.

For data set [5], the target named is T1, Proprotein convertase subtilisin/kexin type 9. The data set is described as follows: Binding affinity to human PCSK9.
A short description of data set [6]: Reversal of LDL uptake in human HepG2 cells at 10 uM for 2 hrs preincubation with PCSK9 followed by LDL addition and measured after 4 hrs by fluorimetry method relative to control. In kind it is functional. To be noted: time 6 hrs. The method in brief:
as §1

Positions of bridges follow the written chain, without caps; N, C: chain ends. Residues, ends and D or L forms follow the SMILES beside them.

T1 sequence (Q8NBP7 31-152 limits assumed): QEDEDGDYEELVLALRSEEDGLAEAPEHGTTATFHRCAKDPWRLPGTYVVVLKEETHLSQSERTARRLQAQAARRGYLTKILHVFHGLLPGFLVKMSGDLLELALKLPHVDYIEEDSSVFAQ
T1 sequence (Q8NBP7 153-692 limits assumed): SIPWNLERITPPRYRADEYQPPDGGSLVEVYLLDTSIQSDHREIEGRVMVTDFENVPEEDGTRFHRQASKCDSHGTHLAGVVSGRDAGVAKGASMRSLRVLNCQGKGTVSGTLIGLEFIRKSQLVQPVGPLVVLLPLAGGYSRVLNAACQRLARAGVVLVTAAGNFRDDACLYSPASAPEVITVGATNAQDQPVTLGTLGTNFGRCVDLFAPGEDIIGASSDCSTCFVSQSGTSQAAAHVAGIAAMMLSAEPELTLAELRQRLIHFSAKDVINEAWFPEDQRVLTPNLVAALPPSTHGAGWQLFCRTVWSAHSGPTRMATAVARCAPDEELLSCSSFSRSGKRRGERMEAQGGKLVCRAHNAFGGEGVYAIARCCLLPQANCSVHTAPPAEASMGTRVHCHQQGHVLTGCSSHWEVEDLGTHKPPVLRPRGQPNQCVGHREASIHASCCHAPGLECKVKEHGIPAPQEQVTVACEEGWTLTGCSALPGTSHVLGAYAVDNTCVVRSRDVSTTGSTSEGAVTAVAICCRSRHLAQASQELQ

As to `CC(=O)N[C@@H](Cc1cnc[nH]1)C(=O)N[C@H](C(=O)N[C@@H](Cc1ccccc1)C(=O)N[C@@H](CCCCN)C(=O)N[C@@H](CO)C(=O)N[C@@H](Cc1c[nH]c2ccccc12)C(=O)N[C@H]1CCCCNC(=O)C[C@@H](C(=O)N[C@@H](Cc2c[nH]c3ccccc23)C(=O)N[C@H](C(=O)N[C@@H](CCCCN)C(=O)N[C@@H](CCCCN)C(=O)N[C@@H](CCCCN)C(=O)N[C@@H](CCCCN)C(=O)N[C@@H](CCCCN)C(=O)N[C@@H](CCCCN)C(N)=O)C(C)C)NC(=O)[C@H](CC(C)C)NC(=O)[C@H](Cc2ccc(O)cc2)NC(=O)[C@H](CCC(=O)O)NC1=O)C(C)C` (Ac-HVFKSWKEYLDWVKKKKKK-NH2; lactam 7-11), the affinity in data set [1], expressed as Kd, was 6 nM. For the same compound, the 50% effective concentration (EC50) (as a rule, the concentration that produces a half-maximal response) in data set [2] was found to be 175 nM; in data set [3], 2200 nM. Further, the Emax in data set [3] is 1483.2 pg/mL. Further, in data set [4], the Activity entry was “Non-Toxic”.
On to Ac-TVFTSWEEYLDWVKKKKKK-NH2, for which the Kd in data set [1] and in data set [5] was 424 nM in each case. Further, the Activity entry in data set [4] was “Non-Toxic”.
Consider `CC(=O)N[C@H](C(=O)N[C@H](C(=O)N[C@@H](Cc1ccccc1)C(=O)N[C@H](C(=O)N[C@@H](CO)C(=O)N[C@@H](Cc1c[nH]c2ccccc12)C(=O)N[C@@H](CCC(=O)O)C(=O)N[C@@H](CCC(=O)O)C(=O)N[C@@H](Cc1ccc(O)cc1)C(=O)N[C@@H](CC(C)C)C(=O)N[C@@H](CC(=O)O)C(=O)N[C@@H](Cc1c[nH]c2ccccc12)C(=O)N[C@H](C(N)=O)C(C)C)[C@@H](C)O)C(C)C)[C@@H](C)O`, for which the Activity is recorded as 56.5% in data set [6] and “Non-Toxic” in data set [4]. Further, binding in data set [1] was characterised by a dissociation constant (Kd) of 9700 nM. Moreover, the results for the EC50 in data set [2] and in data set [3] were 6000 nM and > 5000 nM, respectively. In addition, the Emax in data set [3] came out at 116.7 pg/mL.
Take Ac-TVFTSWEEYLDWVKKK-NH2: the values for the Activity in data set [6] and in data set [4] were 72.3% and “Non-Toxic”, respectively. For the same compound, the Kd in data set [1] and in data set [5] was 1600 nM in each case.

The record behind these values is ChEMBL document CHEMBL5038602, “Potent Lys Patch-Containing Stapled Peptides Targeting PCSK9” (J Med Chem, 2021).
